Source: ChEMBL document CHEMBL4732114, “Design and structural optimization of novel 2H-benzo[h]chromene derivatives that target AcrB and reverse bacterial multidrug resistance” (Eur J Med Chem, 2021)
≈ marks a conversion by molar mass, not a printed value.

Tests used:
[1] = target: T1, Multidrug efflux pump subunit AcrB (Escherichia coli (strain K12)) (UniProt P31224); test: Inhibition of AcrB in multidrug-resistant Escherichia coli BW25113 assessed as potentiation of chloramphenicol-induced antibacterial activity by measuring chloramphenicol MIC at 128 ug/ml by checkerboard titration method (reference value: 8 ug/ml); settings: dose 128.0 µg/ml
T1 sequence (whole entry): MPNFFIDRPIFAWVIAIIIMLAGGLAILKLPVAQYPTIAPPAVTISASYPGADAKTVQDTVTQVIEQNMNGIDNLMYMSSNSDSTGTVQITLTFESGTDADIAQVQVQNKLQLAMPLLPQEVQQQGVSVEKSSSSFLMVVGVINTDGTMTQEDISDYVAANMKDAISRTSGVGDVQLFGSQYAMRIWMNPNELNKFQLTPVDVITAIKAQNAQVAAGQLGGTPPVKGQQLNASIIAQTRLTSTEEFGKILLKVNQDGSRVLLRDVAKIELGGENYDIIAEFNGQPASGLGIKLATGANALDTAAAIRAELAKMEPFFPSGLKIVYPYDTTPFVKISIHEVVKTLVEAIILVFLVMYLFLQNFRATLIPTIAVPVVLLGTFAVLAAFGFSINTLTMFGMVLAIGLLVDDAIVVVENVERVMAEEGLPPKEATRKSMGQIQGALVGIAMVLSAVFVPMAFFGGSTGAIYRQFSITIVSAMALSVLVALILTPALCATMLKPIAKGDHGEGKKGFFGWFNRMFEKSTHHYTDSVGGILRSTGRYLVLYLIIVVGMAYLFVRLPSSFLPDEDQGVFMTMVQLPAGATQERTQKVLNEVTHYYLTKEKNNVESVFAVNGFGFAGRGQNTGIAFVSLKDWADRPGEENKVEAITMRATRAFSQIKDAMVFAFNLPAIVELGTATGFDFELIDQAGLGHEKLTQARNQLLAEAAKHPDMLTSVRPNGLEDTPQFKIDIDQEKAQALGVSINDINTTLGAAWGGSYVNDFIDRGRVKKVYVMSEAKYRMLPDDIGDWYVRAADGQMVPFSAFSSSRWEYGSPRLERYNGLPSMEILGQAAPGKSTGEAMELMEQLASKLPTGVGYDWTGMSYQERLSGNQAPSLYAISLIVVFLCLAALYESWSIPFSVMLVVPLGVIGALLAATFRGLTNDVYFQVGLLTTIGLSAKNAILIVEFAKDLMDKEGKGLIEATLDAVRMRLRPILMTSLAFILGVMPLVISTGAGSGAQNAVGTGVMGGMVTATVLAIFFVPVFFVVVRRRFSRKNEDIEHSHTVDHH

[2] = target: T1, Multidrug efflux pump subunit AcrB (Escherichia coli (strain K12)); test: Inhibition of AcrB in multidrug-resistant Escherichia coli BW25113 assessed as potentiation of erythromycin-induced antibacterial activity by measuring erythromycin MIC at 16 ug/ml by checkerboard titration method (reference value: 64 ug/ml); settings: dose 16.0 µg/ml
[3] = target: T1, Multidrug efflux pump subunit AcrB (Escherichia coli (strain K12)); test: Inhibition of AcrB in multidrug-resistant Escherichia coli BW25113 assessed as potentiation of erythromycin-induced antibacterial activity by measuring erythromycin MIC at 32 ug/ml by checkerboard titration method (reference value: 64 ug/ml); settings: dose 32.0 µg/ml
[4] = target: T1, Multidrug efflux pump subunit AcrB (Escherichia coli (strain K12)); test: Inhibition of AcrB in multidrug-resistant Escherichia coli BW25113 assessed as potentiation of erythromycin-induced antibacterial activity by measuring erythromycin MIC at 64 ug/ml by checkerboard titration method (reference value: 64 ug/ml); settings: dose 64.0 µg/ml
[5] = target: T1, Multidrug efflux pump subunit AcrB (Escherichia coli (strain K12)); test: Inhibition of AcrB in multidrug-resistant Escherichia coli BW25113 assessed as potentiation of erythromycin-induced antibacterial activity by measuring erythromycin MIC at 128 ug/ml by checkerboard titration method (reference value: 64 ug/ml); settings: dose 128.0 µg/ml
[6] = target: T1, Multidrug efflux pump subunit AcrB (Escherichia coli (strain K12)); test: Inhibition of AcrB in multidrug-resistant Escherichia coli BW25113 assessed as potentiation of tetraphenylphosphonium-induced antibacterial activity by measuring tetraphenylphosphonium MIC at 8 ug/ml by checkerboard titration method (reference value: 1024 ug/ml); settings: dose 8.0 µg/ml
[7] = target: T1, Multidrug efflux pump subunit AcrB (Escherichia coli (strain K12)); test: Inhibition of AcrB in multidrug-resistant Escherichia coli BW25113 assessed as potentiation of tetraphenylphosphonium-induced antibacterial activity by measuring tetraphenylphosphonium MIC at 64 ug/ml by checkerboard titration method (reference value: 1024 ug/ml); settings: dose 64.0 µg/ml
[8] = target: T1, Multidrug efflux pump subunit AcrB (Escherichia coli (strain K12)); test: Inhibition of AcrB in multidrug-resistant Escherichia coli BW25113 assessed as potentiation of tetraphenylphosphonium-induced antibacterial activity by measuring tetraphenylphosphonium MIC at 128 ug/ml by checkerboard titration method (reference value: 1024 ug/ml); settings: dose 128.0 µg/ml
[9] = target: T1, Multidrug efflux pump subunit AcrB (Escherichia coli (strain K12)); test: Inhibition of AcrB in multidrug-resistant Escherichia coli BW25113 assessed as potentiation of levofloxacin-induced antibacterial activity by measuring levofloxacin MIC at 16 ug/ml by checkerboard titration method (reference value: 0.06 ug/ml); settings: dose 16.0 µg/ml
[10] = target: T1, Multidrug efflux pump subunit AcrB (Escherichia coli (strain K12)); test: Inhibition of AcrB in multidrug-resistant Escherichia coli BW25113 assessed as potentiation of levofloxacin-induced antibacterial activity by measuring levofloxacin MIC at 64 ug/ml by checkerboard titration method (reference value: 0.06 ug/ml); settings: dose 64.0 µg/ml
Cell membrane [11] = test: Induction of inner membrane permeabilization in wild type Escherichia coli BW25113 assessed as perturbation of proton motive force at 128 ug/ml measured after 10 mins in presence of CCCP and glucose by Di0C2(3) probe based fluorescence assay; settings: escherichia coli bw25113, 10 min, dose 128 µg/ml
How it was run: (§1)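 Cell suspensions were left untreated or exposed to 8-128 µg/mL compound for 10 min. DiOC₂(3) was then added and fluorescence followed to a plateau. Cells were re-energized with 0.5% glucose, and the rise in fluorescence was read as membrane-potential build-up. CCCP was added last to dissipate the potential.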

[12] = target: T1, Multidrug efflux pump subunit AcrB (Escherichia coli (strain K12)); settings: Escherichia coli BW25113; dose 16.0 µg/ml
[13] = target: T1, Multidrug efflux pump subunit AcrB (Escherichia coli (strain K12)); settings: Escherichia coli BW25113; dose 64.0 µg/ml
Cell membrane [14] = test: Induction of inner membrane permeabilization in wild type Escherichia coli BW25113 assessed as perturbation of proton motive force at 32 ug/ml measured after 10 mins in presence of CCCP and glucose by Di0C2(3) probe based fluorescence assay; settings: escherichia coli bw25113, 10 min, dose 32 µg/ml; how it was run: as §1

| Compound | MIC [1] | MIC [2] | MIC [3] | MIC [4] | MIC [5] | MIC [6] | MIC [7] | MIC [8] | MIC [9] | MIC [10] | Activity (Cell membrane [11]) | MIC [12] | MIC [13] | Activity (Cell membrane [14]) |
| --- | --- | --- | --- | --- | --- | --- | --- | --- | --- | --- | --- | --- | --- | --- |
| CC1CN(C(=O)c2cc3c(OCc4ccc(Br)cc4)cccc3c3c2CCC(C)(C)O3)CC(C)O1 (stereo not drawn) | 8 µg/mL | 64 µg/mL | 64 µg/mL | 64 µg/mL | 32 µg/mL | 1020 µg/mL | 1020 µg/mL | 512 µg/mL | 0.06 µg/mL | 0.06 µg/mL | Not Active | 16 µg/mL (≈ 29.7 µM) | 16 µg/mL (≈ 29.7 µM) | – |
| Cc1ccccc1COc1cccc2c3c(c(-c4nnco4)cc12)CCC(C)(C)O3 | 8 µg/mL | 64 µg/mL | 32 µg/mL | 32 µg/mL | 16 µg/mL | 512 µg/mL | 512 µg/mL | 256 µg/mL | 0.06 µg/mL | 0.06 µg/mL | – | 16 µg/mL (≈ 40 µM) | 16 µg/mL (≈ 40 µM) | Not Active |
| CC1(C)CCc2c(-c3nnco3)cc3c(OCc4ccccc4)cccc3c2O1 | 2 µg/mL | 64 µg/mL | 32 µg/mL | 32 µg/mL | 16 µg/mL | 512 µg/mL | 512 µg/mL | 128 µg/mL | 0.06 µg/mL | 0.06 µg/mL | – | 16 µg/mL (≈ 41.4 µM) | 16 µg/mL (≈ 41.4 µM) | Not Active |
| CNC(=O)c1ccc(COc2cccc3c4c(c(Cn5cnnn5)cc23)CCC(C)(C)O4)cc1 | 4 µg/mL | 64 µg/mL | 64 µg/mL | 64 µg/mL | 32 µg/mL | 1020 µg/mL | 1020 µg/mL | 1020 µg/mL | 0.06 µg/mL | 0.06 µg/mL | Not Active | 16 µg/mL (≈ 35 µM) | 16 µg/mL (≈ 35 µM) | – |
| COc1cccc(COc2cccc3c4c(c(-c5nnco5)cc23)CCC(C)(C)O4)c1 | 8 µg/mL | 64 µg/mL | 64 µg/mL | 64 µg/mL | 32 µg/mL | 1020 µg/mL | 512 µg/mL | 512 µg/mL | 0.06 µg/mL | 0.06 µg/mL | Not Active | 16 µg/mL (≈ 38.4 µM) | 16 µg/mL (≈ 38.4 µM) | – |
| CC1(C)CCc2c(-c3nnco3)cc3c(OCc4ccc([N+](=O)[O-])cc4)cccc3c2O1 | 4 µg/mL | 64 µg/mL | 64 µg/mL | 32 µg/mL | 32 µg/mL | 1020 µg/mL | 1020 µg/mL | 1020 µg/mL | 0.06 µg/mL | 0.06 µg/mL | Not Active | 16 µg/mL (≈ 37.1 µM) | 16 µg/mL (≈ 37.1 µM) | – |
| CC1(C)CCc2c(Cn3cnnn3)cc3c(OCc4ccc([N+](=O)[O-])cc4)cccc3c2O1 | 8 µg/mL | 64 µg/mL | 64 µg/mL | 64 µg/mL | 64 µg/mL | 1020 µg/mL | 1020 µg/mL | 512 µg/mL | 0.06 µg/mL | 0.06 µg/mL | Not Active | 16 µg/mL (≈ 35.9 µM) | 16 µg/mL (≈ 35.9 µM) | – |
| C=CC(=O)Nc1ccc(COc2cccc3c4c(c(Cn5cnnn5)cc23)CCC(C)(C)O4)cc1 | 4 µg/mL | 64 µg/mL | 32 µg/mL | 32 µg/mL | 32 µg/mL | 1020 µg/mL | 1020 µg/mL | 1020 µg/mL | 0.06 µg/mL | 0.06 µg/mL | Not Active | 16 µg/mL (≈ 34.1 µM) | 16 µg/mL (≈ 34.1 µM) | – |
| CC1(C)CCc2c(Cn3cnnn3)cc3c(OCc4ccccc4)cccc3c2O1 | 4 µg/mL | 64 µg/mL | 64 µg/mL | 64 µg/mL | 64 µg/mL | 1020 µg/mL | 1020 µg/mL | 1020 µg/mL | 0.06 µg/mL | 0.06 µg/mL | Not Active | 16 µg/mL (≈ 40 µM) | 16 µg/mL (≈ 40 µM) | – |
| CC1(C)CCc2c(Cn3cnnn3)cc3c(OCc4ccc(OC(F)(F)F)cc4)cccc3c2O1 | 4 µg/mL | 64 µg/mL | 64 µg/mL | 64 µg/mL | 32 µg/mL | 1020 µg/mL | 1020 µg/mL | 1020 µg/mL | 0.06 µg/mL | 0.06 µg/mL | Not Active | 16 µg/mL (≈ 33 µM) | 16 µg/mL (≈ 33 µM) | – |
| CC(C)NCCOc1ccc2c(c1)OC(C)(C)CC2=O | 8 µg/mL | 64 µg/mL | 64 µg/mL | 64 µg/mL | 64 µg/mL | 1020 µg/mL | 1020 µg/mL | 1020 µg/mL | 0.03 µg/mL | 0.03 µg/mL | – | 16 µg/mL (≈ 57.7 µM) | 16 µg/mL (≈ 57.7 µM) | – |
| CC1(C)CC(=O)c2ccc(OCCNC3CCCC3)cc2O1 | 8 µg/mL | 64 µg/mL | 64 µg/mL | 64 µg/mL | 64 µg/mL | 512 µg/mL | 512 µg/mL | 512 µg/mL | 0.06 µg/mL | 0.03 µg/mL | – | 16 µg/mL (≈ 52.7 µM) | 16 µg/mL (≈ 52.7 µM) | Not Active |
| CC1CN(C(=O)c2cc3c(OCc4c(Cl)cccc4Cl)cccc3c3c2CCC(C)(C)O3)CC(C)O1 (stereo not drawn) | 8 µg/mL | 64 µg/mL | 64 µg/mL | 64 µg/mL | 64 µg/mL | 1020 µg/mL | 1020 µg/mL | 1020 µg/mL | 0.03 µg/mL | 0.03 µg/mL | – | 16 µg/mL (≈ 30.3 µM) | 16 µg/mL (≈ 30.3 µM) | – |
| C=CC(=O)Nc1ccc(COc2cccc3c4c(c(C(=O)N5CCOCC5)cc23)CCC(C)(C)O4)cc1 | 2 µg/mL | 16 µg/mL | 16 µg/mL | 16 µg/mL | 8 µg/mL | 512 µg/mL | 128 µg/mL | 64 µg/mL | 0.06 µg/mL | 0.06 µg/mL | Not Active | 16 µg/mL (≈ 32 µM) | 16 µg/mL (≈ 32 µM) | – |
| COc1cccc(COc2cccc3c4c(c(C(=O)N5CCOCC5)cc23)CCC(C)(C)O4)c1 | 2 µg/mL | 64 µg/mL | 32 µg/mL | 32 µg/mL | 16 µg/mL | 512 µg/mL | 256 µg/mL | 128 µg/mL | 0.06 µg/mL | 0.06 µg/mL | – | 16 µg/mL (≈ 34.7 µM) | 16 µg/mL (≈ 34.7 µM) | Not Active |
